Legend:
[1] = biological target: T1, Cannabinoid receptor 2 (Homo sapiens, UniProt P34972); experiment: Antagonist activity at CB2 receptor (unknown origin) expressed in CHO cells assessed as inhibition of CP55940-induced calcium mobilization at 10 uM preincubated for 10 mins followed by CP55940-induction by fluo-4 AM dye-based fluorescence assay relative to SR141716A; type: functional, cell-based
Outline: (§1)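 Cell-based calcium mobilization, antagonist mode, single-concentration screen at 10 µM against CB1 and CB2. SR141716A served as the antagonist-mode positive control.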

[2] = biological target: T2, Cannabinoid receptor 1 (Homo sapiens, UniProt P21554); experiment: Agonist activity at CB1 receptor (unknown origin) expressed in CHO cells assessed as induction of calcium mobilization at 10 uM by fluo-4 AM dye-based fluorescence assay relative to CP55940; type: functional, cell-based
T2 sequence (P21554 whole entry): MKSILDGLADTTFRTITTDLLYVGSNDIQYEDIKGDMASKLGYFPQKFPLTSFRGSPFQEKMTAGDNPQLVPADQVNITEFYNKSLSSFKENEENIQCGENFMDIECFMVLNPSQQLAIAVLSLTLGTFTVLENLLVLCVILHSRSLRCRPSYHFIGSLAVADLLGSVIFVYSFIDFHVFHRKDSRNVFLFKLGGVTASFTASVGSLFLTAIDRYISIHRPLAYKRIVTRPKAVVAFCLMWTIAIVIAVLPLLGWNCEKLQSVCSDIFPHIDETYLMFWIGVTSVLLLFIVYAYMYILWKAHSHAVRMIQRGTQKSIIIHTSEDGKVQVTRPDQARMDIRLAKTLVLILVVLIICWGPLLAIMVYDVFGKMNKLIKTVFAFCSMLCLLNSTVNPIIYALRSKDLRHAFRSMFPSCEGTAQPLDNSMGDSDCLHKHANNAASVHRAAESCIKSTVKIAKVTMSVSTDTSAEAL

[3] = biological target: T2, Cannabinoid receptor 1; experiment: Agonist activity at CB1 receptor (unknown origin) expressed in CHO cells assessed as induction of calcium mobilization by fluo-4 AM dye-based fluorescence assay; type: functional, cell-based
[4] = biological target: T1, Cannabinoid receptor 2; experiment: Agonist activity at CB2 receptor (unknown origin) expressed in CHO cells assessed as induction of calcium mobilization at 10 uM by fluo-4 AM dye-based fluorescence assay relative to CP55940; type: functional, cell-based
[5] = biological target: T2, Cannabinoid receptor 1; experiment: Antagonist activity at CB1 receptor (unknown origin) expressed in CHO cells assessed as inhibition of CP55940-induced calcium mobilization at 10 uM preincubated for 10 mins followed by CP55940-induction by fluo-4 AM dye-based fluorescence assay relative to SR141716A; type: functional, cell-based; outline: as §1
[6] = biological target: T1, Cannabinoid receptor 2; experiment: Agonist activity at CB2 receptor (unknown origin) expressed in CHO cells assessed as induction of calcium mobilization by fluo-4 AM dye-based fluorescence assay; type: functional, cell-based
[7] = biological target: T1, Cannabinoid receptor 2; experiment: Agonist activity at CB2 receptor (unknown origin) expressed in CHO cells assessed as induction of calcium mobilization by fluo-4 AM dye-based fluorescence assay relative to CP55940; type: functional, cell-based
Outline: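 Cell-based calcium mobilization, agonist mode, with CP55940 as positive control. Compounds giving more than 50% activation in a single-concentration 10 µM primary screen were run in dose-response to derive EC50.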

[8] = organism: Homo sapiens; experiment: Selectivity index, ratio of EC50 for CB1 receptor (unknown origin) to EC50 for CB2 receptor (unknown origin)
[9] = biological target: T1, Cannabinoid receptor 2; experiment: Potency index, ratio of GW842166X EC50 to test compound EC50 for agonist activity at CB2 receptor (unknown origin); type: functional
[10] = biological target: T1, Cannabinoid receptor 2; experiment: Potency index, ratio of CP55940 EC50 to test compound EC50 for agonist activity at CB2 receptor (unknown origin); type: functional

T1 sequence (P34972 whole entry): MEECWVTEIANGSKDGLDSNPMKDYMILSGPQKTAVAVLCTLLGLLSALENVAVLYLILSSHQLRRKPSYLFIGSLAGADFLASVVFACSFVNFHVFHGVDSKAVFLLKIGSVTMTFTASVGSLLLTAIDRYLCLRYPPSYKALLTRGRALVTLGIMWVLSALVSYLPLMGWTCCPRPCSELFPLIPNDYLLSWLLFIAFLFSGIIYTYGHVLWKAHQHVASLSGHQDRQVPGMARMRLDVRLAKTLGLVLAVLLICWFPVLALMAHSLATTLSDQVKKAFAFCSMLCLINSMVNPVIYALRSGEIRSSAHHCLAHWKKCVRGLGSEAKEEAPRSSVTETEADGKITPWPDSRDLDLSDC

Row | Compound | inhibition [1] [%] | Activity [2] [%] | EC50 [3] [nM] | Activity [4] [%] | inhibition [5] [%] | EC50 [6] [nM] | Emax [7] [%] | Ratio EC50 [8] | Ratio EC50 [9] | Ratio EC50 [10]
1 | CC(C)c1cc(N2CCN(C)CC2)nnc1C(=O)NC1C2CC3CC(C2)CC1C3 (stereo not given) | 10.1 | 16.7 | > 10000 | 3.06 | 37.3 | > 10000 |  |  |  | 
2 | CC(C)c1cc(NC(C)C(C)C)nnc1C(=O)NC1C2CC3CC(C2)CC1C3 (stereo not given) |  | 10.7 | > 10000 | 82 | 7.68 | 2940 | 77 | > 3 |  | 
3 | CC(C)c1cc(C(=O)NC2C3CC4CC(C3)CC2C4)nnc1NCC1CC1 (stereo not given) |  | 39.3 | 6050 | 113 |  | 167 | 109 | 36 |  | 
4 | CC(C)c1cc(C(=O)NC2C3CC4CC(C3)CC2C4)nnc1Nc1cccc(Cl)c1 (stereo not given) | 19.4 | 2.12 | > 10000 | 19.2 | 5.1 | > 10000 |  |  |  | 
5 | CCC(CC)Nc1nnc(C(=O)NC2C3CC4CC(C3)CC2C4)cc1C(C)C (stereo not given) | 0.214 | -5.62 | > 10000 | 25 | 4.48 | > 10000 |  |  |  | 
6 | CCCCNc1cc(C(C)C)c(C(=O)NC2C3CC4CC(C3)CC2C4)nn1 (stereo not given) |  | 13.7 | > 10000 | 91.4 |  | 49.4 | 108 | > 203 |  | 
7 | CC(C)c1cc(C(=O)NC2C3CC4CC(C3)CC2C4)nnc1NC1CCCC1 (stereo not given) |  | 6.55 | > 10000 | 122 | 24.1 | 34.4 | 114 | > 291 | > 10 | 
8 | CC(C)c1cc(NC2CCCC2)nnc1C(=O)NC12CC3CC(CC(C3)C1)C2 |  | 19.5 | > 10000 | 95.5 | 44.5 | 301 | 80 | > 33 |  | 
9 | O=C(NCC1CCOCC1)c1cnc(Nc2ccc(Cl)cc2Cl)nc1C(F)(F)F [GW842166X] |  | 18.2 | > 10000 | 129 | 11.8 |  |  | > 29 |  | 
10 | CC(C)c1cc(N2CCOCC2)nnc1C(=O)NC1C2CC3CC(C2)CC1C3 (stereo not given) |  | 26.1 | > 10000 | 126 |  | 3.67 | 91 | > 2730 | 94 | 8
11 | CCCCNc1nnc(C(=O)NC2C3CC4CC(C3)CC2C4)cc1C(C)C (stereo not given) |  | 89.3 | 2610 | 97.1 |  | 96.2 | 93 | 27 |  | 
12 | CC(C)c1cc(C(=O)NC23CC4CC(CC(C4)C2)C3)nnc1N1CCOCC1 |  | -2.98 | > 10000 | 101 |  | 349 | 125 | > 29 |  | 
13 | CC(C)c1cc(C(=O)NC2CCCCC2)nnc1N1CCOCC1 |  | -4.03 | > 10000 | 107 | -8.12 | 970 | 99 | > 10 |  | 
14 | CC(C)c1cc(NC2CCCCC2)nnc1C(=O)NC1C2CC3CC(C2)CC1C3 (stereo not given) |  | -0.238 | > 10000 | 119 |  | 398 | 81 | > 25 |  | 
15 | CC(C)c1cc(N2CCOCC2)nnc1C(=O)NC12CC3CC(CC(C3)C1)C2 |  | 3.8 | > 10000 | 117 | 16.9 | 396 | 93 | > 25 |  | 
16 | CC(C)c1cc(N2CCOCC2)nnc1C(=O)NC1CCCCC1 |  | 6.25 | > 10000 | 87.2 | -9.42 | 594 | 91 | > 17 |  | 
17 | CCCCNc1cc(C(C)C)c(C(=O)NC23CC4CC(CC(C4)C2)C3)nn1 |  | 10.7 | 10000 | 64 |  | 159 | 76 | > 63 |  | 

Row | Compound | inhibition [1] [%] | Activity [2] [%] | EC50 [3] [nM] | Activity [4] [%] | inhibition [5] [%] | EC50 [6] [nM] | Emax [7] [%] | Ratio EC50 [8] | Ratio EC50 [9] | Ratio EC50 [10]
18 | CC(C)c1cc(NCCO)nnc1C(=O)NC1CCCCC1 |  | 14.8 | > 10000 | 91.1 |  | 842 | 81 | > 12 |  | 
19 | CC(C)c1cc(NC2CC2)nnc1C(=O)NC1C2CC3CC(C2)CC1C3 (stereo not given) |  | 7.48 | > 10000 | 119 |  | 17.1 | 117 | > 584 |  | 
20 | CC(C)c1cc(NCCO)nnc1C(=O)NC1C2CC3CC(C2)CC1C3 (stereo not given) |  | 17.4 | > 10000 | 137 | -8.39 | 4.96 | 94 | > 2020 |  | 
21 | CC(C)c1cc(C(=O)NC2C3CC4CC(C3)CC2C4)nnc1NCCO (stereo not given) |  | -0.906 | > 10000 | 124 | 1.87 | 99.9 | 127 | > 100 |  | 
22 | CC(C)c1cc(Nc2cccc(Cl)c2)nnc1C(=O)NC1C2CC3CC(C2)CC1C3 (stereo not given) | 44.3 | -6.45 | > 10000 | 48 |  | 6700 | 77 | > 1 |  | 
23 | CCCCNc1cc(C(C)C)c(C(=O)NC2CCCCC2)nn1 | 50.6 | 8.74 | > 10000 | 13.4 | 47.9 | > 10000 |  |  |  | 
24 | CC(C)c1cc(NCC2CC2)nnc1C(=O)NC1C2CC3CC(C2)CC1C3 (stereo not given) |  | 31.3 | > 10000 | 125 | 22.1 | 47.7 | 135 | > 210 |  | 
25 | O=C(NC12CC3CC(CC(C3)C1)C2)c1ccc(N2CCOCC2)nn1 | 25.8 | -4.49 | > 10000 | 33.7 |  | > 10000 |  |  |  | 
26 | O=C(NC1CCCCC1)c1ccc(N2CCOCC2)nn1 | 16.3 | -3.69 | > 10000 | 17.7 |  | > 10000 |  |  |  | 
27 | CC(C)c1cc(NCCO)nnc1C(=O)NC12CC3CC(CC(C3)C1)C2 |  | 13.4 | > 10000 | 125 |  | 42.6 | 114 | > 235 |  | 
28 | CC(C)c1cc(NC2CCCC2)nnc1C(=O)NC1C2CC3CC(C2)CC1C3 (stereo not given) |  | 23.2 | > 10000 | 141 | 38.2 | 5.7 | 107 | > 1750 |  | 
29 | CC(C)c1cc(C(=O)NC2C3CC4CC(C3)CC2C4)nnc1NC1CCCCC1 (stereo not given) |  | 2.64 | > 10000 | 106 | 39.3 | 199 | 91 | > 50 |  | 
30 | CC(C)c1cc(C(=O)NC2C3CC4CC(C3)CC2C4)nnc1N1CCCCC1 (stereo not given) |  | -1.23 | > 10000 | 63 | -3.84 | 3450 | 106 | > 3 |  | 
31 | CC(C)c1cc(NC2CCCC2)nnc1C(=O)NC1CCCCC1 |  | 9.48 | > 10000 | 87.5 |  | 338 | 78 | > 30 |  | 
32 | CC(C)c1cc(N2CCCCC2)nnc1C(=O)NC1C2CC3CC(C2)CC1C3 (stereo not given) |  | 16 | > 10000 | 114 | 44.1 | 18.1 | 140 | > 553 |  | 
33 | O=C(NC1C2CC3CC(C2)CC1C3)c1ccc(N2CCOCC2)nn1 (stereo not given) |  | 3.24 | > 10000 | 63.2 | 17.7 | 8420 | 79 | > 1 |  | 
34 | CC(C)c1cc(C(=O)NC2C3CC4CC(C3)CC2C4)nnc1N1CCOCC1 (stereo not given) |  | -0.267 | > 10000 | 107 | 1.8 | 403 | 105 | > 25 |  | 
